This passage reports inhibition results from PubChem BioAssay AID1885 (Broad Institute, 2009).

Among all 300,000 compounds or so, about 4,400 (1.5%) were called active. The sample as a whole holds a higher share of actives than the screen did. Unmarked numbers belong to inactive results.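 The calls were made as follows: active = mean inhibition across valid replicates above about 55% (limit read from the data); inconclusive = mean below that limit but half or more replicates reach it; inactive = mean below it, under half of replicates reach it.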

The nature of this test: Trypanosoma cruzi replication blockers in host cells – luminescence, NIH3T3 host cells, primary screen (AID 1885).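 Also: signal also drops with host cell toxicity which is not excluded here; 0% = plate median of DMSO wells and 100% = zero luminescence signal.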 The following applies: T. cruzi beta-gal in NIH3T3, luminescence, 90 h; stronger effect = higher value; concentration not given here. The procedure, abridged: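 Assay system: NIH/3T3 host cells with β-galactosidase reporter T. cruzi; input: 5,000 host fibroblasts per well; compound: single 50 nL compound addition per well in DMSO; timing: ≥90 h infection period, 3 h prior cell attachment; measured by: GalScreen β-gal luminescence, detergent lysis, 60 min; evaluation: percent inhibition of parasite-derived β-gal signal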
The term inhibition denotes the drop in the measured response relative to a control, in per cent. Turning to `CN(C)CCN(C(=O)C1CCCCC1)c1nc2cc3c(cc2s1)OCO3`, the inhibition was 28.7%. Under `COc1ccc(OC)c(C(c2nnnn2C(C)(C)C)N2CCc3ccccc3C2)c1` (stereo unspecified) stands 63.1% (active). With `CC1CCN(c2ccc(-c3ccc(NC(=O)c4ccco4)cc3)nn2)CC1` the figure was 6.55%; with `COc1ccc(C2CC(c3ccc([N+](=O)[O-])cc3)=NN2C(C)=O)cc1` (stereo unspecified), 4.42%. Under `Cc1ccc(OCCC(=O)OCC(=O)N2c3ccccc3NC(=O)C2(C)C)cc1` stands -1.24%; under `CC(C)(C)S(=O)(=O)c1ccccc1-c1noc(-c2ccccc2)c1C(N)=O`, -8.06%. For `COc1ccc(C(C)NC(=O)C2CCCC2)cc1` (stereo unspecified), the inhibition was -4.14%. Regarding `O=C(NCc1ccc(Cl)cc1)C(=O)NCC1CCCN1S(=O)(=O)c1cccs1` (stereo unspecified), the inhibition was 12.8%. With `CN1CCC(=NNC(=O)c2ccc(N(Cc3ccc(Cl)cc3)S(C)(=O)=O)cc2)CC1` the figure was 8.52%. With `Nn1c(SCc2ccccc2)nnc1C1CCCCC1` the figure was 2.33%; with `O=C(CN1CCCCCC1)Nc1ccc(S(=O)(=O)N2CCCCC2)cc1`, -0.319%.

Turning to `CCOc1ccc(C(=O)NCC(=O)N2CCCCCCC2)cc1OCC`, the inhibition was 17.5%. As for `CCOC(=O)c1cnc(-n2nc(C)cc2C)nc1Nc1cccc(C(C)=O)c1`, the inhibition is -12.3%. With `Cc1nc2ccccc2n1CC(=O)N/N=C/c1cccnc1`, the inhibition was -15.1%.

In the case of `Cc1cccc(OCC(O)CN2CCN(CCN3C(=O)c4cccc5cccc(c45)C3=O)CC2)c1C` (stereo unspecified), the inhibition was 67.1% (active). Consider `CN1C2CCC1CC(NC(=O)c1ccc([N+](=O)[O-])cc1)C2` (stereo unspecified), for which the inhibition is 8.42%. For `CN(C)CCN(C(=O)CN1C(=O)c2ccccc2C1=O)c1nc2cc3c(cc2s1)OCCO3`, the inhibition is 66.3% (active).

As for `O=C(NCCN1CCOCC1)c1ccc(/C=C2\Sc3ccccc3N(Cc3ccc(F)cc3)C2=O)cc1`, the inhibition was 10.9%. With `Cc1ccc(C(=O)NCC(=O)OCc2nnc(-c3ccccc3)o2)cc1` the figure was 0.567%; with `CC(C)CCN1CCN(Cc2cn[nH]c2C2CCCCC2)CC1CCO` (stereo unspecified), 24.3%. As to `N=c1oc2ccccc2cc1C(=O)NCc1ccccc1`, the inhibition was -12.9%.

As for `COc1ccc(C(=O)NC(=S)N2CCCCC2c2cccnc2)cc1OC` (stereo unspecified), the inhibition was 57.2% (active).

Take `COc1ccc(C(=O)NCC(=O)N/N=C/c2ccc([N+](=O)[O-])o2)cc1OC`: the inhibition is -11%.

As for `OCCNc1nc(Nc2ccc(Cl)c(Cl)c2)nc2ccccc12`, the inhibition is 64.3% (active). Under `CC(C)C(c1nnnn1C1CCCCC1)N1CCN(C(=O)c2ccco2)CC1` (stereo unspecified) stands -11.6%; under `COCCCNC(=O)/C=C/c1ccc(OCc2c(F)cccc2Cl)cc1`, 19%.
